According to paper PMC9055920 (RSC Advances, 2020):
Read-outs that look alike come from different tables or passages of the source.

How the values were obtained:
α-glucosidase [1] = conditions: cited from earlier work
α-glucosidase [2] = target: T1, α-glucosidase (Saccharomyces cerevisiae, UniProt P53341); assay: CD spectroscopy of secondary structure
Procedure, shortened: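 Far-UV CD spectra (190–250 nm) were recorded for S. cerevisiae α-glucosidase held at 2 μmol L−1, with test flavonol added at flavonol:enzyme molar ratios of 0:1, 40:1 and 80:1. Each spectrum was averaged over three scans under constant nitrogen flush, and the buffer signal was subtracted. Experiments were done in triplicate.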

α-glucosidase [3] = target: T1, α-glucosidase; assay: Kinetic analysis of inhibitory type; type: biochemical; conditions: Lineweaver–Burk plots
α-glucosidase [4] = target: T1, α-glucosidase; assay: Fluorescence quenching and thermodynamic analysis; type: binding; conditions: for ΔH° enthalpy change / ΔS° entropy change: van't Hoff plot over 298, 304, 310 K
α-glucosidase [5] = target: T1, α-glucosidase; assay: Reversibility, plots of v vs. [α-glucosidase]; type: biochemical; conditions: myricetin 0–6.25 × 10^−5 mol L^−1, c(pNPG) = 3.13 × 10^−4 mol L^−1
[6] = target: Saccharomyces cerevisiae α-glucosidase (Saccharomyces cerevisiae, UniProt P53341); assay: α-Glucosidase enzyme activity; type: biochemical; conditions: at the concentration of 125 μmol L^−1
[7] = clinically used antidiabetic drugs
[8] = molar ratio of myricetin to α-glucosidase 40 : 1
[9] = molar ratio of myricetin to α-glucosidase 80 : 1
[10] = natural α-glucosidase inhibitors

T1 sequence (P53341 whole entry): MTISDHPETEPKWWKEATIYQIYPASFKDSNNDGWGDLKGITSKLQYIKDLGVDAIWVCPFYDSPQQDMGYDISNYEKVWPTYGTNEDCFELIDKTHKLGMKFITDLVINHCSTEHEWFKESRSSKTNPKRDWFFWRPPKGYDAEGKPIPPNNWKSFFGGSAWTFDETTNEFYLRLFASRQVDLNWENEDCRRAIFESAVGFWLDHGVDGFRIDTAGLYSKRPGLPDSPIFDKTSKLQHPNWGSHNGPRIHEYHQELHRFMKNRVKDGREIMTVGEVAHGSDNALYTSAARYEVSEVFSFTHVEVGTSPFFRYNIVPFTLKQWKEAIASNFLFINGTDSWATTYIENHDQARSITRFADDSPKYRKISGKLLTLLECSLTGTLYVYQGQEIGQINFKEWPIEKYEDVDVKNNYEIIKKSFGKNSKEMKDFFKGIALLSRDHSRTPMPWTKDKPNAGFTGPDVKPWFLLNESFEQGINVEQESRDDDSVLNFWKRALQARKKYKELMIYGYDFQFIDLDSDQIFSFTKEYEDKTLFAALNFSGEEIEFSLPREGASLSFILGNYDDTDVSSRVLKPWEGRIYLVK
Saccharomyces cerevisiae α-glucosidase, sequence (P53341 whole entry): as above

Structure (SMILES)	type of α-glucosidase inhibition (reported) (α-glucosidase [1]; [7])	Inhibitory type (α-glucosidase [3])	Ksv, Stern–Volmer quenching constant (α-glucosidase [4]; 298 K)	n, number of binding sites per protein molecule (α-glucosidase [4]; 298 K)	ΔG° free energy change (α-glucosidase [4]; 298 K)	Ksv, Stern–Volmer quenching constant (α-glucosidase [4]; 304 K)	n, number of binding sites per protein molecule (α-glucosidase [4]; 304 K)	ΔG° free energy change (α-glucosidase [4]; 304 K)	n, number of binding sites per protein molecule (α-glucosidase [4]; 310 K)	ΔG° free energy change (α-glucosidase [4]; 310 K)	ΔH° enthalpy change (α-glucosidase [4])	ΔS° entropy change (α-glucosidase [4])	type of α-glucosidase inhibition (reported) (α-glucosidase [1]; [10])	other results
OCC(CO)N[C@H]1C[C@](O)(CO)[C@@H](O)[C@H](O)[C@H]1O [voglibose]	competitive inhibitors													
O=c1c(O)c(-c2cc(O)c(O)c(O)c2)oc2cc(O)cc(O)c12 [myricetin]		Mixed-type	14.26 ± 0.03 ×10^4 L mol^−1	0.99 ± 0.01	-7.012 ± 0.012 kcal/mol	13.81 ± 0.04 ×10^4 L mol^−1	1.04 ± 0.01	-7.075 ± 0.0096 kcal/mol	1.06 ± 0.01	-7.139 ± 0.0096 kcal/mol	-3.862 ± 0.136 kcal/mol	44.22 ± 1.17 J mol^−1K^−1		random coil percentage of α-glucosidase (α-glucosidase [2]; [8]): 28.0%; α-helix content of α-glucosidase (α-glucosidase [2]; [8]): 17.6%; β-sheet proportion of α-glucosidase (α-glucosidase [2]; [8]): 45.7%; β-turn content of α-glucosidase (α-glucosidase [2]; [8]): 8.7%; random coil percentage of α-glucosidase (α-glucosidase [2]; [9]): 28.2%; α-helix content of α-glucosidase (α-glucosidase [2]; [9]): 15.5%; β-sheet proportion of α-glucosidase (α-glucosidase [2]; [9]): 49.9%; β-turn content of α-glucosidase (α-glucosidase [2]; [9]): 6.4%; Ksv, Stern–Volmer quenching constant (α-glucosidase [4]; 310 K): 13.05 ± 0.03 ×10^4 L mol^−1; reversibility of inhibition (α-glucosidase [5]): reversible inhibitor
C[C@H]1O[C@H](O[C@H]2[C@H](O)[C@@H](O)[C@@H](O[C@H]3[C@H](O)[C@@H](O)C(O)O[C@@H]3CO)O[C@@H]2CO)[C@H](O)[C@@H](O)[C@@H]1N[C@H]1C=C(CO)[C@@H](O)[C@H](O)[C@H]1O (stereo partly drawn) [acarbose, reference compound]	competitive inhibitors	Competitive												
O=c1c(O)c(-c2ccc(O)cc2O)oc2cc(O)cc(O)c12 [morin]													mixed-type	
OCCN1C[C@H](O)[C@@H](O)[C@H](O)[C@H]1CO [miglitol]	competitive inhibitors													
O=c1c(O)c(-c2ccc(O)c(O)c2)oc2cc(O)cc(O)c12 [quercetin]		Mixed-type	11.42 ± 0.06 ×10^4 L mol^−1	0.97 ± 0.01	-6.948 ± 0.0072 kcal/mol	11.20 ± 0.06 ×10^4 L mol^−1	0.99 ± 0.01	-7.027 ± 0.0072 kcal/mol	1.01 ± 0.01	-7.108 ± 0.0096 kcal/mol	-2.923 ± 0.234 kcal/mol	56.51 ± 3.27 J mol^−1K^−1		inhibition of the activity of α-glucosidase [6]: approximately 75%
O=c1cc(-c2ccc(O)c(O)c2)oc2cc(O)cc(O)c12 [luteolin]													mixed-type	
O=c1c(O)c(-c2ccc(O)cc2)oc2cc(O)cc(O)c12 [kaempferol]		Mixed-type	9.91 ± 0.08 ×10^4 L mol^−1	0.87 ± 0.01	-6.938 ± 0.0072 kcal/mol	8.81 ± 0.05 ×10^4 L mol^−1	0.93 ± 0.01	-7.032 ± 0.0024 kcal/mol	0.98 ± 0.01	-7.122 ± 0.0048 kcal/mol	-2.32 ± 0.237 kcal/mol	64.84 ± 3.25 J mol^−1K^−1		Ksv, Stern–Volmer quenching constant (α-glucosidase [4]; 310 K): 8.04 ± 0.02 ×10^4 L mol^−1; inhibition of the activity of α-glucosidase [6]: approximately 60%
O=c1c(O)c(-c2ccccc2)oc2cc(O)cc(O)c12 [galangin]													mixed-type	
O=c1c(-c2ccc(O)cc2)coc2cc(O)cc(O)c12 [genistein]													mixed-type	
